The record followed here is ChEMBL document CHEMBL4622996, “Discovery of Vixotrigine: A Novel Use-Dependent Sodium Channel Blocker for the Treatment of Trigeminal Neuralgia” (ACS Med Chem Lett, 2020).

By bioavailability is commonly meant the share of a dose that reaches the circulation, judged against a reference dose that is usually intravenous. One may read the Cmax as the maximum level reached in the sampled fluid or tissue. A word on the IC50: it is the concentration that gives 50% inhibition.

The nature of data set [1]: Oral bioavailability in monkey at 3 mg/kg. Format: ADME, organism-based, Macaca mulatta. Conditions: rhesus monkey, in vivo.
Data set [2] can be described thus: Cmax in rat at 3 mg/kg, po. Format: ADME, organism-based. Further details: dose 3 mg/kg, route oral. Conditions: in vivo.
Data set [3] deals with Sodium channel protein type 3 subunit alpha (Homo sapiens, UniProt Q9NY46). Briefly: Inhibition of Nav1.3 (unknown origin) expressed in HEK293 cells assessed as inhibition of sodium current incubated for 3 to 3.5 mins by electrophysiology assay. Format: cell-based. In short, it runs like this:
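HEK293 cells stably expressing NaV1.3, grown in DMEM-F12 with 10% FBS at 37 °C, dissociated at 50–70% confluency; IonWorksHT planar patch clamp at 21–23 °C, amphotericin perforated access; intracellular K-gluconate 100, KCl 40, MgCl2 3.2, EGTA 3, HEPES 5 mM, pH 7.3.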

The target of data set [4] is Cytochrome P450 2C9 (Homo sapiens, UniProt P11712). Briefly: Inhibition of CYP2C9 (unknown origin). The class given is ADME.
Sequence of Cytochrome P450 2C9 (P11712 whole entry): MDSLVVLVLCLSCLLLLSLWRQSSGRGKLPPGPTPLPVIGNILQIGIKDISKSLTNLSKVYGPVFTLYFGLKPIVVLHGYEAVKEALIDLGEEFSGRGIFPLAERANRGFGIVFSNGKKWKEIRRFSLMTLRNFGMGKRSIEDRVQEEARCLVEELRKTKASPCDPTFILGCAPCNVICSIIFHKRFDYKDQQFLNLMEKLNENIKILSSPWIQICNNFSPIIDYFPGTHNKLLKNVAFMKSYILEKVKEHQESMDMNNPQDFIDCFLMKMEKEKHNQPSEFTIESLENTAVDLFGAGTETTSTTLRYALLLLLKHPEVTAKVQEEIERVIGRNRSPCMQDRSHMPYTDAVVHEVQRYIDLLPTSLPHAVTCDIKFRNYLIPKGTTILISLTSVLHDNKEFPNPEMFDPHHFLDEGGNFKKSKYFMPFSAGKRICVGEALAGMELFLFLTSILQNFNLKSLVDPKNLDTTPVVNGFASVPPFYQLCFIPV

Sequence of Sodium channel protein type 3 subunit alpha (Q9NY46 whole entry): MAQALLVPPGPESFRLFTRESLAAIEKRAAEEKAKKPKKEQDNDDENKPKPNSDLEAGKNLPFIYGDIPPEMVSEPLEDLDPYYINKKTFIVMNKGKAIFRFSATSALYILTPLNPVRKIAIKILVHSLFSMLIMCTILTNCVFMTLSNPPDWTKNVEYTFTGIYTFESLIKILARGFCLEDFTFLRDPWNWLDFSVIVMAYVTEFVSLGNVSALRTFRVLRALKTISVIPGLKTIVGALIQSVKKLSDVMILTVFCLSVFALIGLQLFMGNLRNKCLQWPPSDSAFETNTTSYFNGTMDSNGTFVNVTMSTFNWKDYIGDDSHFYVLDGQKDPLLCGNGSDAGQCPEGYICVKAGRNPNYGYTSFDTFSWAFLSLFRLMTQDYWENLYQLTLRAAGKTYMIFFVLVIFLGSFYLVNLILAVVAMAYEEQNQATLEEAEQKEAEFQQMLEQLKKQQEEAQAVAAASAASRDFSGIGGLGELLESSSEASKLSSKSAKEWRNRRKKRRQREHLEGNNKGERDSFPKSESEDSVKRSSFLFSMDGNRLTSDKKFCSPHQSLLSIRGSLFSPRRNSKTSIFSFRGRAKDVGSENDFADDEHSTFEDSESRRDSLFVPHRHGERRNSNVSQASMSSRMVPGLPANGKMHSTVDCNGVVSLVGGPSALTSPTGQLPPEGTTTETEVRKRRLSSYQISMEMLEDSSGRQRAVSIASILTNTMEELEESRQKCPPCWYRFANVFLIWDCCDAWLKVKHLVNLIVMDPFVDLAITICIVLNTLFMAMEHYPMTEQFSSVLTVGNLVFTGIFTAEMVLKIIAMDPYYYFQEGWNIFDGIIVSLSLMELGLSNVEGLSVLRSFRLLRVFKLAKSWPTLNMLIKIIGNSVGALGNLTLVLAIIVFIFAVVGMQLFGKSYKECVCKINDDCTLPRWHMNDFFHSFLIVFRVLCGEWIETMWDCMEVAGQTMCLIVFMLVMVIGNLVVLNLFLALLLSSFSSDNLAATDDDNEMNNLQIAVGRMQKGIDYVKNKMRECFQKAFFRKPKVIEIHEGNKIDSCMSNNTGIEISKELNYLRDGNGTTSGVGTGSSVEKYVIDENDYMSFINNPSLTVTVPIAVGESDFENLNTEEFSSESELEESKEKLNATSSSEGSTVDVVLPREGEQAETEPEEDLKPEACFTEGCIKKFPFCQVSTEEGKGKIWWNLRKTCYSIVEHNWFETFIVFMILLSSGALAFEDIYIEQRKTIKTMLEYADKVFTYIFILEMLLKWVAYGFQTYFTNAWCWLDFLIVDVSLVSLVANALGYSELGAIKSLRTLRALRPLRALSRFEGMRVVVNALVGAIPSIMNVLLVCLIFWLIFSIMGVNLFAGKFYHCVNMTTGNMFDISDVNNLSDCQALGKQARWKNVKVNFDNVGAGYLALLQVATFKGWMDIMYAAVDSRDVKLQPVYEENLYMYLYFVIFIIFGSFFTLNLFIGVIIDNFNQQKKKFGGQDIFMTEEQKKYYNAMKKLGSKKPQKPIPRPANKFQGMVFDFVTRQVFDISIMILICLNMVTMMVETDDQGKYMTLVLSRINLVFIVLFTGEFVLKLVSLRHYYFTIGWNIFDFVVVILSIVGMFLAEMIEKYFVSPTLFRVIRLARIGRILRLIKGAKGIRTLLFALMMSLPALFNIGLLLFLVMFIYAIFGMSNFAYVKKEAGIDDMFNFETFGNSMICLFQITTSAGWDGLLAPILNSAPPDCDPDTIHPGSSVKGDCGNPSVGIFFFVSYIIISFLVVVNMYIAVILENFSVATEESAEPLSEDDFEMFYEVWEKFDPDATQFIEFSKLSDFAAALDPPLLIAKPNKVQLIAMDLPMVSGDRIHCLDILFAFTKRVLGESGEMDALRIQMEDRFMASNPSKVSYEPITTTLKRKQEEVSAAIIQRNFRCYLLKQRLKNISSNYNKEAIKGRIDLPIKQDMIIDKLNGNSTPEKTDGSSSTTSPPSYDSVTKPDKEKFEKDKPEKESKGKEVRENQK

Turning to `Cl.NC(=O)[C@@H]1CC[C@H](c2ccc(OCc3ccccc3F)cc2)N1` [RAXATRIGINE HYDROCHLORIDE], in data set [1], the bioavailability came out at 42%. In data set [2], the Cmax was 226 ng/mL. Besides, the figures for the IC50 in data set [3] and in data set [4] were 63.1 µM and over 100 µM, respectively.
